In ChEMBL document CHEMBL3244174, “Synthesis and biological activity of some new furan quaternary salts” (J Med Chem, 1977):

How the values were obtained:
Staphylococcus aureus = assay: Antibacterial activity against Staphylococcus aureus ATCC 6538 assessed as growth inhibition after 24 hrs by dilution tube method; assay type: functional; conditions: ATCC 6538, 24 h
Summary of the method: (§1)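 Broth tube dilution in Tryptone Soya Broth, duplicate tubes at each concentration. MIC (μg/ml) was the highest dilution preventing visible growth. Nitrofurantoin run under the same conditions.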

Cryptococcus neoformans = assay: Antifungal activity against Cryptococcus neoformans 103 assessed as growth inhibition by agar dilution method; assay type: functional
Trichophyton rubrum = assay: Antifungal activity against Trichophyton rubrum 252 CSTM assessed as growth inhibition by agar dilution method; assay type: functional
Candida albicans = assay: Antifungal activity against Candida albicans SKF 2270 assessed as growth inhibition by agar dilution method; assay type: functional
[1] = test system: Mycobacterium tuberculosis; assay: Antibacterial activity against Mycobacterium tuberculosis H37Rv assessed as growth inhibition by serial dilution method; assay type: functional
Summary of the method: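 M. tuberculosis H37Rv maintained on Lowenstein–Jensen medium; tested in Youman's medium by serial dilution.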

[2] = test system: Trichophyton mentagrophytes; assay: Antifungal activity against Trichophyton mentagrophytes A-280 USPHS assessed as growth inhibition by agar dilution method; assay type: functional
Nannizzia gypsea = assay: Antifungal activity against Microsporum gypseum 153 CSTM assessed as growth inhibition by agar dilution method; assay type: functional
Salmonella typhi = assay: Antibacterial activity against Salmonella typhi 115 assessed as growth inhibition after 24 hrs by dilution tube method; assay type: functional, Salmonella enterica subsp. enterica serovar Typhi; conditions: Salmonella enterica, 115, 24 h
Summary of the method: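 Dilution tube method in Tryptone Soya Broth; MIC (μg/ml) taken as highest dilution preventing visible growth; duplicates at every concentration; nitrofurantoin reference run under same conditions.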

Histoplasma capsulatum = assay: Antifungal activity against Histoplasma capsulatum RNSH Hi-70 1/2 assessed as growth inhibition by agar dilution method; assay type: functional
Microsporum canis = assay: Antifungal activity against Microsporum canis VM-200 USPHS assessed as growth inhibition by agar dilution method; assay type: functional
Pseudomonas aeruginosa = assay: Antibacterial activity against Pseudomonas aeruginosa ATCC 10145 assessed as growth inhibition after 24 hrs by dilution tube method; assay type: functional; conditions: ATCC 10145, 24 h; summary of the method: as §1
Enterococcus faecalis = assay: Antibacterial activity against Streptococcus faecalis ATCC 10541 assessed as growth inhibition after 24 hrs by dilution tube method; assay type: functional; conditions: ATCC 10541, 24 h; summary of the method: as §1
[3] = test system: Agrobacterium tumefaciens; assay: Antibacterial activity against Agrobacterium tumefaciens NRRL B-36 assessed as growth inhibition after 24 hrs by dilution tube method; assay type: functional; conditions: NRRL B-36, 24 h; summary of the method: as §1
Escherichia coli = assay: Antibacterial activity against Escherichia coli 114 assessed as growth inhibition after 24 hrs by dilution tube method; assay type: functional; conditions: Escherichia coli, 114, 24 h; summary of the method: as §1
Klebsiella pneumoniae = assay: Antibacterial activity against Klebsiella pneumoniae ATCC 10031 assessed as growth inhibition after 24 hrs by dilution tube method; assay type: functional; conditions: ATCC 10031, 24 h; summary of the method: as §1

SMILES | MIC (Staphylococcus aureus) | MIC (Cryptococcus neoformans) | MIC (Trichophyton rubrum) | MIC (Candida albicans) | MIC [1] | MIC [2] | MIC (Nannizzia gypsea) | MIC (Salmonella typhi) | MIC (Histoplasma capsulatum) | MIC (Microsporum canis) | MIC (Pseudomonas aeruginosa) | MIC (Enterococcus faecalis) | MIC [3] | MIC (Escherichia coli) | MIC (Klebsiella pneumoniae)
Cc1cc(OCC[N+](C)(C)Cc2ccc([N+](=O)[O-])o2)c(C(C)C)cc1Cl.Cc1ccc(S(=O)(=O)[O-])cc1 | 100 µg/mL | 100 µg/mL | > 200 µg/mL | > 200 µg/mL | 50 µg/mL | > 200 µg/mL | > 200 µg/mL | > 200 µg/mL | > 200 µg/mL | > 200 µg/mL | 25 µg/mL | 200 µg/mL | 100 µg/mL | > 200 µg/mL | 25 µg/mL
C[N+](C)(CCOc1ccc(Cl)cc1Cl)Cc1ccc([N+](=O)[O-])o1.[Br-] | 200 µg/mL | > 200 µg/mL | > 200 µg/mL | > 200 µg/mL | > 200 µg/mL | > 200 µg/mL | > 200 µg/mL | > 200 µg/mL | > 200 µg/mL | > 200 µg/mL | 100 µg/mL | > 200 µg/mL | > 200 µg/mL | > 200 µg/mL | 100 µg/mL
C[N+](C)(CCCCCCCOc1c(Br)cc(Br)cc1Br)Cc1ccc([N+](=O)[O-])o1.[Br-] | 7.5 µg/mL | 5 µg/mL | > 200 µg/mL | > 200 µg/mL | 10 µg/mL | > 200 µg/mL | > 200 µg/mL | > 200 µg/mL | > 200 µg/mL | > 200 µg/mL | 3 µg/mL | 7.5 µg/mL | 25 µg/mL | > 200 µg/mL | 5 µg/mL
C[N+](C)(CCCCCCCCCCOc1c(Br)cc(Br)cc1Br)Cc1ccc(Br)o1.[Br-] | 10 µg/mL | 4 µg/mL | > 200 µg/mL | > 200 µg/mL | 50 µg/mL | > 200 µg/mL | > 200 µg/mL | > 200 µg/mL | > 200 µg/mL | > 200 µg/mL | 2 µg/mL | 4 µg/mL | 7.5 µg/mL | > 200 µg/mL | 3 µg/mL
C[N+](C)(CCCOc1c(Br)cc(Br)cc1Br)Cc1ccc([N+](=O)[O-])o1.[Br-] | 50 µg/mL | 200 µg/mL | > 200 µg/mL | > 200 µg/mL | 50 µg/mL | > 200 µg/mL | > 200 µg/mL | > 200 µg/mL | 200 µg/mL | > 200 µg/mL | 25 µg/mL | 200 µg/mL | 100 µg/mL | > 200 µg/mL | 25 µg/mL
C[N+](C)(CCCCCOc1c(Br)cc(Br)cc1Br)Cc1ccc([N+](=O)[O-])o1.[Br-] | 25 µg/mL | 25 µg/mL | > 200 µg/mL | > 200 µg/mL | 7.5 µg/mL | > 200 µg/mL | > 200 µg/mL | > 200 µg/mL | > 200 µg/mL | > 200 µg/mL | 7.5 µg/mL | 25 µg/mL | 25 µg/mL | > 200 µg/mL | 5 µg/mL
Cc1cc(OCCCC[N+](C)(C)Cc2ccco2)c(C(C)C)cc1Cl.[Br-] | 25 µg/mL | 25 µg/mL | > 200 µg/mL | 100 µg/mL | 10 µg/mL | > 200 µg/mL | > 200 µg/mL | > 200 µg/mL | > 200 µg/mL | > 200 µg/mL | 7.5 µg/mL | 25 µg/mL | 25 µg/mL | > 200 µg/mL | 10 µg/mL
C[N+](C)(CCCCOc1c(Br)cc(Br)cc1Br)Cc1ccc([N+](=O)[O-])o1.[Br-] | 25 µg/mL | 50 µg/mL | > 200 µg/mL | > 200 µg/mL | 25 µg/mL | > 200 µg/mL | > 200 µg/mL | > 200 µg/mL | 50 µg/mL | > 200 µg/mL | 8 µg/mL | 50 µg/mL | 50 µg/mL | > 200 µg/mL | 10 µg/mL
